Article PMC11649739 (Clinical Pharmacokinetics, 2024)
Like-named read-outs stand apart in the source and are kept apart here.

Format: in vivo, human
Conditions: for CL/F, Maximum / CL/F, Mean / CL/F, Median / CL/F, Minimum / Vc/F, Maximum / Vc/F, Mean / Vc/F, Median / Vc/F, Minimum: Bayesian-estimated; for AUC / concentration at 24 h: human, plasma, oral; for concentration at 24 h: 24 h postdose on day 1
Procedure, shortened: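 Ensitrelvir was dosed once daily, 375 mg on day 1 then 125 mg on days 2–5, or 750/250 mg. A population PK model was fitted to 8034 plasma concentrations from 2060 healthy and SARS-CoV-2-infected participants: two-compartment, first-order absorption, with covariates tested on CL/F. Empirical Bayesian estimates from the final model were used to calculate individual exposures for SCORPIO-SR phase III participants.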

[1] = 125 mg group: 375 mg on day 1 and 125 mg on days 2–5
[2] = 125 mg group: 375 mg on day 1 and 125 mg on days 2–5, day 1
[3] = 125 mg group: 375 mg on day 1 and 125 mg on days 2–5, day 5
[4] = 250 mg group: 750 mg on day 1 and 250 mg on days 2–5
[5] = 250 mg group: 750 mg on day 1 and 250 mg on days 2–5, day 1
[6] = 250 mg group: 750 mg on day 1 and 250 mg on days 2–5, day 5

Compound: Cn1cnc(Cn2c(=O)[nH]/c(=N\c3cc4cn(C)nc4cc3Cl)n(Cc3cc(F)c(F)cc3F)c2=O)n1 [ensitrelvir]
- Entire AUC, Maximum [1]: 4429 µg·h/mL
- Entire AUC, Minimum [1]: 1404 µg·h/mL
- Entire Cmax, Maximum [1]: 46800 ng/mL
- Entire Cmax, Minimum [1]: 14300 ng/mL
- CL/F, Maximum [1]: 0.400 L/h
- CL/F, Mean [1]: 0.216 L/h
- CL/F, Median [1]: 0.212 L/h
- CL/F, Minimum [1]: 0.116 L/h
- Vc/F, Maximum [1]: 34.4 L
- Vc/F, Mean [1]: 15.1 L
- Vc/F, Median [1]: 14.7 L
- Vc/F, Minimum [1]: 7.66 L
- AUC_d1, Maximum [2]: 784.7 µg·h/mL
- AUC_d1, Minimum [2]: 127.0 µg·h/mL
- Cmax_d1, Maximum [2]: 41000 ng/mL
- Cmax_d1, Mean [2]: 23400 ng/mL
- Cmax_d1, Median [2]: 22900 ng/mL
- Cmax_d1, Minimum [2]: 10300 ng/mL
- AUC_d5, Maximum [3]: 1156 µg·h/mL
- AUC_d5, Minimum [3]: 224.5 µg·h/mL
- Cmax_d5, Maximum [3]: 46800 ng/mL
- Cmax_d5, Mean [3]: 26600 ng/mL
- Cmax_d5, Median [3]: 26200 ng/mL
- Cmax_d5, Minimum [3]: 14300 ng/mL
- Entire AUC, Maximum [4]: 9652 µg·h/mL
- Entire AUC, Minimum [4]: 3090 µg·h/mL
- Entire Cmax, Maximum [4]: 104000 ng/mL
- Entire Cmax, Minimum [4]: 31900 ng/mL
- CL/F, Maximum [4]: 0.353 L/h
- CL/F, Mean [4]: 0.201 L/h
- CL/F, Median [4]: 0.198 L/h
- CL/F, Minimum [4]: 0.0963 L/h
- Vc/F, Maximum [4]: 28.1 L
- Vc/F, Mean [4]: 14.5 L
- Vc/F, Median [4]: 14.1 L
- Vc/F, Minimum [4]: 7.31 L
- AUC_d1, Maximum [5]: 1617 µg·h/mL
- AUC_d1, Minimum [5]: 375.0 µg·h/mL
- Cmax_d1, Maximum [5]: 86900 ng/mL
- Cmax_d1, Mean [5]: 48900 ng/mL
- Cmax_d1, Median [5]: 47700 ng/mL
- Cmax_d1, Minimum [5]: 24900 ng/mL
- AUC_d5, Maximum [6]: 2502 µg·h/mL
- AUC_d5, Minimum [6]: 615.4 µg·h/mL
- Cmax_d5, Maximum [6]: 104000 ng/mL
- Cmax_d5, Mean [6]: 56400 ng/mL
- Cmax_d5, Median [6]: 55100 ng/mL
- Cmax_d5, Minimum [6]: 31900 ng/mL
- AUC (AUC_d1, Mean, 125 mg group: 375 mg on day 1 and 125 mg on days 2–5, day 1): 438 µg·h/mL
- AUC (AUC_d1, Mean, 250 mg group: 750 mg on day 1 and 250 mg on days 2–5, day 1): 910 µg·h/mL
- AUC (AUC_d1, Median, 125 mg group: 375 mg on day 1 and 125 mg on days 2–5, day 1): 432 µg·h/mL
- AUC (AUC_d1, Median, 250 mg group: 750 mg on day 1 and 250 mg on days 2–5, day 1): 887 µg·h/mL
- AUC (AUC_d5, Mean, 125 mg group: 375 mg on day 1 and 125 mg on days 2–5, day 5): 578 µg·h/mL
- AUC (AUC_d5, Mean, 250 mg group: 750 mg on day 1 and 250 mg on days 2–5, day 5): 1230 µg·h/mL
- AUC (AUC_d5, Median, 125 mg group: 375 mg on day 1 and 125 mg on days 2–5, day 5): 568 µg·h/mL
- AUC (AUC_d5, Median, 250 mg group: 750 mg on day 1 and 250 mg on days 2–5, day 5): 1200 µg·h/mL
- concentration at 24 h (C24_d1, Maximum, 125 mg group: 375 mg on day 1 and 125 mg on days 2–5): 27600 ng/mL
- concentration at 24 h (C24_d1, Maximum, 250 mg group: 750 mg on day 1 and 250 mg on days 2–5): 61000 ng/mL
- concentration at 24 h (C24_d1, Mean, 125 mg group: 375 mg on day 1 and 125 mg on days 2–5): 16600 ng/mL
- concentration at 24 h (C24_d1, Mean, 250 mg group: 750 mg on day 1 and 250 mg on days 2–5): 34800 ng/mL
- concentration at 24 h (C24_d1, Median, 125 mg group: 375 mg on day 1 and 125 mg on days 2–5): 16500 ng/mL
